Read-outs that look alike come from different tables or passages of the source.
Experiments:
[1] = test system: follicle-enclosed oocytes; experiment: Nuclear envelope breakdown; format: cell-based, mouse
Summary of the method: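 Meiotic resumption scored by viewing the oocyte nucleus through the follicle wall from above (20X/0.4 NA long working distance objective). Follicles from 23–24-day B6SJLF1 mice were cultured 24–32 h in FSH-containing, serum-free medium (3 mg/ml BSA), 37°C, 5% CO2, checked at 24 h, and only healthy prophase-arrested ones used. LH at 350 nM. Experiments discarded when <70% of LH controls reached NEBD by 5 h.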

EGFR kinase = settings: read-out: IC50, EGFR kinase activity; in vitro; ref Levitzki & Gazit 1995; cited from earlier work
ERK1 = ERK1 (Homo sapiens, UniProt P27361); experiment: In vitro kinase profiling, ERK1; format: biochemical; settings: 1 μM AG1478
EGFR [2] = target: T1, EGFR (Mus musculus, UniProt Q01279); settings: 500 nM AG1478, follicles stimulated with LH; ref Panigone et al. 2008; cited from earlier work
[3] = test system: cGMP in mouse ovarian follicles; experiment: cGMP ELISA assay in isolated ovarian follicles; format: cell-based
Summary of the method: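 Cultured mouse antral follicles (24–32 h, FSH, 3 mg/ml BSA), treated 1 h with LH (350 nM) or epiregulin (100 nM), or 1 h 500 nM test compound then 1 h test compound + LH. 12–20 unfrozen follicles washed in Ca/Mg-free PBS, sonicated in 0.1 M HCl (±1% Triton X-100), heated 95°C 2 min, stored −80°C, assayed by cGMP ELISA. Concentration approximated from 20 nl estimated cellular volume; mean ± s.e.m.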

110 kinases = experiment: In vitro kinase profiling panel; format: biochemical; settings: for percent of activity remaining: 1 μM AG1478
EGFR [4] = target: T1, EGFR; experiment: Immunoblot of EGFR phosphorylation on tyrosine 1068 in follicles; format: cell-based; settings: 500 nM AG1478, follicles stimulated with LH
ERK2 = ERK2 (Homo sapiens, UniProt P28482); experiment: In vitro kinase profiling, ERK2; format: biochemical; settings: 1 μM AG1478
[5] = test system: gap junctions in mouse ovarian follicles; experiment: Gap junction permeability by Alexa Fluor 350 tracer injection; format: cell-based; settings: for MG/IC fluorescence ratio as percent of the basal level: one hour treatment, LH 350 nM, epiregulin 100 nM
Summary of the method: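 Antral follicles (~320–400 μm) from 23–24-day B6SJLF1 mice, cultured 24–32 h at 37°C, 5% CO2, in phenol-red-free MEMα with FSH and 3 mg/ml BSA; 1 h LH (350 nM) or epiregulin. Follicle-enclosed oocyte microinjected with 2.5 mM Alexa Fluor 350 (326 Da); two-photon imaging 20 min later; mural granulosa/inner cumulus fluorescence ratio; mean ± s.e.m., n = follicles.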

[6] = test system: cGMP in mouse ovarian follicles; settings: ref Vaccari et al. 2009, cited from earlier work
[7] = test system: gap junctions in mouse ovarian follicles; settings: 10 μM U0126; ref Norris et al. 2008; cited from earlier work
MAP kinase = settings: 10 μM U0126; ref Norris et al. 2008; cited from earlier work
[8] = test system: follicle-enclosed oocytes; settings: U0126; ref Su et al., 2003; Norris et al. 2008; cited from earlier work

T1 sequence (Q01279 25-1210): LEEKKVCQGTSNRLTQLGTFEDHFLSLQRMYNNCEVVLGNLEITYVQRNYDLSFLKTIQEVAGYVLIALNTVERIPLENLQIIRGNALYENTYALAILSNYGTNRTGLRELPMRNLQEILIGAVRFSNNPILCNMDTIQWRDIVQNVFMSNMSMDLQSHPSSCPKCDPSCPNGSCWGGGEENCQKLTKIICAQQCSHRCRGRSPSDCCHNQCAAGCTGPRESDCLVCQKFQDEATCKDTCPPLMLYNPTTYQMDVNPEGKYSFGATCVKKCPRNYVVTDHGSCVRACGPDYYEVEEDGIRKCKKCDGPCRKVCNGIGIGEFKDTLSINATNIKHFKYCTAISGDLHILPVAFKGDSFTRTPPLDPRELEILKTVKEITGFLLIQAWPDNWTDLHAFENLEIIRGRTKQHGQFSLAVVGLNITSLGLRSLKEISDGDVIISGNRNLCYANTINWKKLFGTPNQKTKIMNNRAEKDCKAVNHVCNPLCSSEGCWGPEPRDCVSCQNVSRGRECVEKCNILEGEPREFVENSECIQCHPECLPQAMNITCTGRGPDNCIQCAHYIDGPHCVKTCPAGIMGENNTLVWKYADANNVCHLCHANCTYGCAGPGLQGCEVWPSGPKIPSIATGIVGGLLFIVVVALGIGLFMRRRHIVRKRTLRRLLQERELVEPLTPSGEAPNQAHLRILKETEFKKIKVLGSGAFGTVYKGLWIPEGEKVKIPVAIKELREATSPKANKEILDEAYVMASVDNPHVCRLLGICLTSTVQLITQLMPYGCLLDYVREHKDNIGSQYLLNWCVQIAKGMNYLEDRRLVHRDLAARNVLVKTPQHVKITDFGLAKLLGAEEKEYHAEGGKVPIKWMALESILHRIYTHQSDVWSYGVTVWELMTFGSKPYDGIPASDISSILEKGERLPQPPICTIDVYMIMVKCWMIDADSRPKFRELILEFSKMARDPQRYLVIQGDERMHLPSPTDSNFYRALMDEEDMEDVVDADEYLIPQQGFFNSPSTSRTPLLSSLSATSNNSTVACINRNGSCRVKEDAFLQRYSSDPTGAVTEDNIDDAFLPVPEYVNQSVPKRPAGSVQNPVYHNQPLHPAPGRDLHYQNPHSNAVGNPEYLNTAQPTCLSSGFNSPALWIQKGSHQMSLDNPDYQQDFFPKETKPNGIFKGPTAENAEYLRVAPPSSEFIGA
Sequence of ERK1 (P27361 whole entry, species assumed): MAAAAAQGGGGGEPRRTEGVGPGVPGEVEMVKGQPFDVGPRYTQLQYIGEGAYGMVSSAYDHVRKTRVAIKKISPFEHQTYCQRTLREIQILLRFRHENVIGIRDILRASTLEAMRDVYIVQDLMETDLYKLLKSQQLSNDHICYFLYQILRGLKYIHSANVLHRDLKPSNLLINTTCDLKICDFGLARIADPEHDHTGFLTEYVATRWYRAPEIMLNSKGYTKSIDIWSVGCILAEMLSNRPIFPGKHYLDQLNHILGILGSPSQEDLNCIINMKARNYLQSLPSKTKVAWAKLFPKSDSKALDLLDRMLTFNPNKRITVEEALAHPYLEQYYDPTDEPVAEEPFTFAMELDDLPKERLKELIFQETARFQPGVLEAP
Sequence of ERK2 (P28482 whole entry, species assumed): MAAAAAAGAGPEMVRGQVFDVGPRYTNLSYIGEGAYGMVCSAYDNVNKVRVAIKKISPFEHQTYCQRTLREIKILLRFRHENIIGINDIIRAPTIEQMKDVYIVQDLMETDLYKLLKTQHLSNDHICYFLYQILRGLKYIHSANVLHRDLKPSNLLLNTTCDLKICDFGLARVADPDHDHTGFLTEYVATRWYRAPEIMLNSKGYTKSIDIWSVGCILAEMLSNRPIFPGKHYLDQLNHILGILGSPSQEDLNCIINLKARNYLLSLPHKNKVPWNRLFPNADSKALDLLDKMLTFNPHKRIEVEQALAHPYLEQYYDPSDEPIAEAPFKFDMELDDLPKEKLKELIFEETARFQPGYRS

For COc1cc2ncnc(Nc3cccc(Cl)c3)c2cc1OC [AG1478], the “oocytes that had resumed meiosis” value ([1]; 500 nM AG1478 + LH, observed at 20 hours) is given as ~ 30%, the “effect on nuclear envelope breakdown in response to LH” value ([1]; 500 nM AG1478, observed at 6 hours) is given as “completely inhibited” and the IC50 (EGFR kinase) is given as […]. The “inhibition of ERK1” value (ERK1) was “not inhibited”, the “effect on LH-induced EGFR phosphorylation on tyrosine 1068” value (EGFR [2]) was “completely inhibits” and the “cGMP as percent of the basal level” value ([3]; 1 hour after LH in the presence of 500 nM AG1478) was ~ 15%. For the same compound, the “follicle cGMP concentration” value ([3]; 1 hour after LH in the presence of 500 nM AG1478 (1 hour pretreatment)) was […], the “percent of activity remaining” value (110 kinases; seven of the 110 kinases tested) was 30-50% and the “percent of activity remaining” value (110 kinases; the other 101 kinases) was over 50%. For the same compound, the “percent of activity remaining” value (110 kinases; two of the 110 kinases tested) was 10-20%, the IC50 (110 kinases; 101 out of the 110 kinases tested) was over 1000 nM and the “LH-stimulated phosphorylation of the EGFR on tyrosine 1068” value (EGFR [4]) was “indistinguishable from the basal level without LH”. The “inhibition of ERK2” value (ERK2) was “not inhibited”, the “gap junction permeability after LH application” value ([5]; in the presence of 500 nM AG1478) was “indistinguishable from that in an untreated follicle” and the “effect on the cGMP decrease in response to LH” value ([6]; 500 nM AG1478) was “completely inhibited”.
For N#CC(=C(/N)Sc1ccccc1N)/C(C#N)=C(/N)Sc1ccccc1N [U0126], the “effect on gap junction closure in response to LH” value [7] is given as “completely inhibits”, the “effect on MAP kinase activation in response to LH” value (MAP kinase) is given as “fully inhibit” and the “effect on the cGMP decrease in response to LH” value ([3]; 10 μM U0126, 1 hour pretreatment then 1 hour U0126 + LH) is given as “did not have any inhibitory effect”. The “meiotic resumption in response to LH in the presence of inhibitor” value [8] was “causes meiotic resumption”.
For epiregulin, the “oocytes that underwent nuclear envelope breakdown” value ([1]; 100 nM epiregulin, by 4 hours) was “Approximately 90%”, the “part of the LH-induced follicle cGMP decrease caused by epiregulin” value ([3]; 100 nM epiregulin, 1 hour, relative to LH) was ~ 80% and the “follicle cGMP concentration” value ([3]; 1 hour treatment with 100 nM epiregulin) was ~ 600 nM. For the same compound, the “MG/IC fluorescence ratio as percent of the basal level” value [5] was 32%.
In the case of luteinizing hormone [LH], the “cGMP as percent of the basal level” value ([3]; 1 hour after LH application) is reported as ~ 4%, the “follicle cGMP concentration” value ([3]; 1 hour after LH application (350 nM), approximate) is reported as ~ 100 nM and the “follicle cGMP concentration” value ([3]; 5 hours after LH application (350 nM), approximate) is reported as ~ 30 nM. The “MG/IC fluorescence ratio as percent of the basal level” value [5] was 9% and the “cGMP as percent of the basal level” value ([6]; 1 hour after LH application) was 39%.
